These results are taken from ChEMBL document CHEMBL1122688, “Antimycotic azoles. 7. Synthesis and antifungal properties of a series of novel triazol-3-ones” (1984).

One experiment concerns Aspergillus fumigatus. As to the kind of experiment: In vitro antifungal activity against Aspergillus fumigatus. The class given is functional. A digest of the protocol: (§1)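 Fungal growth-inhibition screen (Godefroi method) against dermatophytes, yeasts, moulds and other fungi. The value is the lowest concentration (µg/mL) giving total inhibition of growth, tested up to 100 µg/mL.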

Another experiment relates to Candida albicans. As to the kind of experiment: In vitro antifungal activity against Candida albicans. The class given is functional. The essentials: as §1
The next experiment relates to Candida tropicalis. The experiment is described as follows: In vitro antifungal activity against Candida tropicalis. The class given is functional. A digest of the protocol:
as §1

The subject of the next experiment is Cryptococcus neoformans. The experiment is described as follows: In vitro antifungal activity against Cryptococcus neoformans. The class given is functional. A digest of the protocol: as §1
In another experiment the test system is Microsporum canis. As to the kind of experiment: In vitro antifungal activity against Microsporum canis. The class given is functional. The essentials: as §1
Experiment [1] in a line: In vitro antifungal activity against Mucor sp. The class given is functional. The essentials:
as §1

The next experiment has as its system Phialophora verrucosa. The experiment is described as follows: In vitro antifungal activity against Phialophora verrucosa. The class given is functional. A digest of the protocol:
as §1

For the next experiment, the system named is Saprolegnia. As to the kind of experiment: In vitro antifungal activity against Saprolegnia sp. The class given is functional. The essentials: as §1
The test system of a further experiment is Sporothrix schenckii. As to the kind of experiment: In vitro antifungal activity against Sporothrix schenck ii. The class given is functional. The essentials:
as §1

Another experiment relates to Trichophyton benhamiae. The experiment is described as follows: In vitro antifungal activity against Trichophyton mentagrophytes. The class given is functional, Arthroderma benhamiae. A digest of the protocol:
as §1

In a further experiment the test system is Trichophyton rubrum. The experiment is described as follows: In vitro antifungal activity against Trichophyton rubrum. The class given is functional. A digest of the protocol:
as §1

The nature of experiment [2]: In vivo activity against microsporosis guinea pig, measured as the ratio of animals cured/animals infected (C/I) at dose 10 mg/kg; C/I = 0/2. The class given is functional.
Experiment [3] is described as follows: In vivo activity against microsporosis guinea pig, measured as the ratio of animals cured/animals infected (C/I) at dose 10 mg/kg; C/I = 1/2. The class given is functional.
Experiment [4] in a line: In vivo activity against vaginal candidoses in rats, measured as the ratio of animals cured/animals infected (C/I) at dose 2.5 mg/kg; C/I = 0/2. The class given is functional.
Experiment [5] is described as follows: In vivo activity against vaginal candidoses in rats, measured as the ratio of animals cured/animals infected (C/I) at dose 2.5 mg/kg; C/I = 4/6. The class given is functional.
Experiment [6] is described as follows: In vivo activity against vaginal candidoses in rats, measured as the ratio of animals cured/animals infected (C/I) at dose 1.25 mg/kg; C/I = 0/2. The class given is functional.
Experiment [7] is described as follows: In vivo activity against vaginal candidoses in rats, measured as the ratio of animals cured/animals infected (C/I) at dose 10 mg/kg; C/I = 4/4. The class given is functional.
Experiment [8] is described as follows: In vivo activity against microsporosis guinea pig, measured as the ratio of animals cured/animals infected (C/I) at dose 2.5 mg/kg; C/I = 0/2. The class given is functional.
The nature of experiment [9]: In vivo activity against microsporosis guinea pig, measured as the ratio of animals cured/animals infected (C/I) at dose 10 mg/kg; C/I = 2/2. The class given is functional.
A short description of experiment [10]: In vivo activity against vaginal candidoses in rats, measured as the ratio of animals cured/animals infected (C/I) at dose 2.5 mg/kg; C/I = 1/2. The class given is functional.

Bounds are passed on as bounds.

In the case of `Cc1nnc(O)n1-c1ccc(N2CCN(c3ccc(OC[C@@H]4COC(Cn5cncn5)(c5ccc(Cl)cc5Cl)O4)cc3)CC2)cc1` (stereo partly specified), the Inhibition is more than 100 µg/mL in the experiment on Aspergillus fumigatus; more than 100 µg/mL with Candida albicans; 1 µg/mL with Candida tropicalis; 100 µg/mL with Cryptococcus neoformans; more than 100 µg/mL in the experiment with Microsporum canis; more than 100 µg/mL in [1]. For the same compound, the Inhibition was 100 µg/mL with Phialophora verrucosa; more than 100 µg/mL in the experiment on Saprolegnia; more than 100 µg/mL in the experiment on Sporothrix schenckii; 10 µg/mL in the experiment with Trichophyton benhamiae; 100 µg/mL in the experiment with Trichophyton rubrum. The C/I ratio in experiment [2] is listed as 0.
As for `CC(C)CCn1ncn(-c2ccc(N3CCN(c4ccc(OC[C@@H]5COC(Cn6cncn6)(c6ccc(Cl)cc6Cl)O5)cc4)CC3)cc2)c1=O` (stereo partly specified), the Inhibition in the experiment on Aspergillus fumigatus is more than 100 µg/mL; in the experiment with Candida albicans it was 100 µg/mL; in the experiment with Candida tropicalis it was more than 100 µg/mL; in the experiment with Cryptococcus neoformans it was more than 100 µg/mL; with Microsporum canis, more than 100 µg/mL; in experiment [1] it was more than 100 µg/mL. Moreover, the Inhibition with Phialophora verrucosa is more than 100 µg/mL; in the experiment with Saprolegnia, more than 100 µg/mL; in the experiment with Sporothrix schenckii it was more than 100 µg/mL; in the experiment on Trichophyton benhamiae, 100 µg/mL; in the experiment on Trichophyton rubrum it was more than 100 µg/mL. Further, the C/I ratio in [3] was determined as 1; in experiment [4], 0.
On to `CCCCn1ncn(-c2ccc(N3CCN(c4ccc(OC[C@@H]5COC(Cn6ccnc6)(c6ccc(Cl)cc6Cl)O5)cc4)CC3)cc2)c1=O` (stereo partly specified), for which the Inhibition with Aspergillus fumigatus was more than 100 µg/mL; with Candida albicans it was 100 µg/mL; with Candida tropicalis, 100 µg/mL; with Cryptococcus neoformans it was more than 100 µg/mL; in the experiment on Microsporum canis, more than 100 µg/mL; in [1], more than 100 µg/mL. In addition, the Inhibition in the experiment on Phialophora verrucosa is more than 100 µg/mL; in the experiment with Saprolegnia, more than 100 µg/mL; with Sporothrix schenckii, more than 100 µg/mL; in the experiment on Trichophyton benhamiae it was 100 µg/mL; in the experiment with Trichophyton rubrum, 10 µg/mL. Further, the C/I ratio in [5] was found to be 4; in experiment [6], 0.
For the compound `CCCn1ncn(-c2ccc(N3CCN(c4ccc(OC[C@@H]5COC(Cn6ccnc6)(c6ccc(Cl)cc6Cl)O5)cc4)CC3)cc2)c1=O` (stereo partly specified), the Inhibition (with Aspergillus fumigatus; in the experiment with Candida albicans; in the experiment on Candida tropicalis; with Cryptococcus neoformans; in the experiment with Microsporum canis; in experiment [1]) was more than 100 µg/mL in each case. In addition, the Inhibition is more than 100 µg/mL in the experiment on Phialophora verrucosa; more than 100 µg/mL in the experiment with Saprolegnia; more than 100 µg/mL in the experiment on Sporothrix schenckii; 100 µg/mL with Trichophyton benhamiae; 100 µg/mL in the experiment with Trichophyton rubrum. Also, the C/I ratio turned out to be 0 in experiment [4] and 1 in [7].
In the case of `O=c1n(-c2ccc(N3CCN(c4ccc(OC[C@@H]5COC(Cn6cncn6)(c6ccc(Cl)cc6Cl)O5)cc4)CC3)cc2)cnn1C1CCCC1` (stereo partly specified), the Inhibition (in the experiment with Aspergillus fumigatus; in the experiment with Candida albicans; in the experiment with Candida tropicalis; in the experiment with Cryptococcus neoformans; in the experiment with Microsporum canis; in experiment [1]) was more than 100 µg/mL in each case. The Inhibition is more than 100 µg/mL in the experiment on Phialophora verrucosa; more than 100 µg/mL with Saprolegnia; more than 100 µg/mL with Sporothrix schenckii; 100 µg/mL with Trichophyton benhamiae; more than 100 µg/mL in the experiment on Trichophyton rubrum. In addition, the C/I ratio in experiment [8] is reported as 0; in experiment [9], 2; in experiment [10] it was 1.
Consider `Cc1nnc(O)n1-c1ccc(N2CCN(c3ccc(OC[C@@H]4COC(Cn5ccnc5)(c5ccc(Cl)cc5Cl)O4)cc3)CC2)cc1` (stereo partly specified), for which the Inhibition is more than 100 µg/mL in the experiment on Aspergillus fumigatus; 100 µg/mL in the experiment with Candida albicans; 10 µg/mL with Candida tropicalis; 100 µg/mL in the experiment on Cryptococcus neoformans; more than 100 µg/mL in the experiment on Microsporum canis; more than 100 µg/mL in [1]. Also, the Inhibition was more than 100 µg/mL with Phialophora verrucosa; more than 100 µg/mL in the experiment with Saprolegnia; more than 100 µg/mL in the experiment on Sporothrix schenckii; 10 µg/mL in the experiment with Trichophyton benhamiae; 10 µg/mL in the experiment on Trichophyton rubrum. Also, the C/I ratio in [2] worked out at 0.
In the case of `O=c1n(-c2ccc(N3CCN(c4ccc(OC[C@@H]5COC(Cn6cncn6)(c6ccc(Cl)cc6Cl)O5)cc4)CC3)cc2)cnn1CC1CC1` (stereo partly specified), the Inhibition with Aspergillus fumigatus is more than 100 µg/mL; in the experiment with Candida albicans, 100 µg/mL; with Candida tropicalis it was more than 100 µg/mL; in the experiment on Cryptococcus neoformans it was more than 100 µg/mL; with Microsporum canis it was more than 100 µg/mL; in experiment [1], more than 100 µg/mL. Besides, the Inhibition in the experiment with Phialophora verrucosa is 100 µg/mL; in the experiment on Saprolegnia, more than 100 µg/mL; with Sporothrix schenckii it was more than 100 µg/mL; with Trichophyton benhamiae, 10 µg/mL; with Trichophyton rubrum, 10 µg/mL. Besides, the C/I ratio was found to be 0 in experiment [8], 1 in experiment [9] and 1 in experiment [10].
With `CC(C)Cn1ncn(-c2ccc(N3CCN(c4ccc(OC[C@@H]5COC(Cn6ccnc6)(c6ccc(Cl)cc6Cl)O5)cc4)CC3)cc2)c1=O` (stereo partly specified), the Inhibition with Aspergillus fumigatus is more than 100 µg/mL; in the experiment on Candida albicans, 100 µg/mL; in the experiment on Candida tropicalis it was more than 100 µg/mL; in the experiment on Cryptococcus neoformans it was more than 100 µg/mL; in the experiment with Microsporum canis, more than 100 µg/mL; in experiment [1], more than 100 µg/mL. Also, the Inhibition was more than 100 µg/mL with Phialophora verrucosa; more than 100 µg/mL in the experiment on Saprolegnia; more than 100 µg/mL with Sporothrix schenckii; 100 µg/mL with Trichophyton benhamiae; more than 100 µg/mL with Trichophyton rubrum. The C/I ratio in experiment [2] was found to be 0; in experiment [10], 1.
Consider `CCC(C)n1ncn(-c2ccc(N3CCN(c4ccc(OC[C@@H]5COC(Cn6ccnc6)(c6ccc(Cl)cc6Cl)O5)cc4)CC3)cc2)c1=O` (stereo partly specified), for which the Inhibition with Aspergillus fumigatus was 100 µg/mL; in the experiment on Candida albicans, more than 100 µg/mL; in the experiment with Candida tropicalis, 1 µg/mL; with Cryptococcus neoformans, 10 µg/mL; in the experiment on Microsporum canis, more than 100 µg/mL; in [1], more than 100 µg/mL. Moreover, the Inhibition in the experiment with Phialophora verrucosa is 100 µg/mL; with Saprolegnia it was more than 100 µg/mL; in the experiment with Sporothrix schenckii it was more than 100 µg/mL; with Trichophyton benhamiae, 1 µg/mL; in the experiment with Trichophyton rubrum, 1 µg/mL. In addition, the C/I ratio in [3] turned out to be 1.
On to `Cc1nn(C(C)C)c(=O)n1-c1ccc(N2CCN(c3ccc(OC[C@@H]4COC(Cn5cncn5)(c5ccc(Cl)cc5Cl)O4)cc3)CC2)cc1` (stereo partly specified), for which the Inhibition in the experiment with Aspergillus fumigatus is more than 100 µg/mL; with Candida albicans it was more than 100 µg/mL; with Candida tropicalis, 10 µg/mL; in the experiment on Cryptococcus neoformans, more than 100 µg/mL; in the experiment with Microsporum canis, more than 100 µg/mL; in experiment [1] it was more than 100 µg/mL. For the same compound, the Inhibition in the experiment with Phialophora verrucosa was more than 100 µg/mL; in the experiment on Saprolegnia, more than 100 µg/mL; in the experiment on Sporothrix schenckii, more than 100 µg/mL; with Trichophyton benhamiae, 100 µg/mL; with Trichophyton rubrum, more than 100 µg/mL. Besides, the C/I ratio in experiment [2] worked out at 0; in experiment [10], 1.
Turning to `Oc1nncn1-c1ccc(N2CCN(c3ccc(OC[C@@H]4COC(Cn5cncn5)(c5ccc(Cl)cc5Cl)O4)cc3)CC2)cc1` (stereo partly specified), the Inhibition (with Aspergillus fumigatus; with Candida albicans; in the experiment with Candida tropicalis; with Cryptococcus neoformans; in the experiment on Microsporum canis; in experiment [1]) was more than 100 µg/mL each time. For the same compound, the Inhibition in the experiment with Phialophora verrucosa, in the experiment on Saprolegnia, in the experiment on Sporothrix schenckii, with Trichophyton benhamiae and with Trichophyton rubrum was more than 100 µg/mL throughout. Further, the C/I ratio in [2] is 0.
